Laboratory results as given in ChEMBL document CHEMBL1154638, “14beta-Arylpropiolylamino-17-cyclopropylmethyl-7,8-dihydronormorphinones and related opioids. Further examples of pseudoirreversible mu opioid receptor antagonists” (J Med Chem, 2009).
pEC50, pKi: −log10 of the molar value. The source made the active and inactive calls. The calls are words filed in the database; no cut-off is given here.

Columns and labels:
[1] = molecular target: Mu-type opioid receptor (Homo sapiens, UniProt P35372); experiment: Displacement of [3H]DAMGO from human recombinant mu opioid receptor expressed in CHO cells by liquid scintillation counting; type: cell-based
Chain of Mu-type opioid receptor (P35372 whole entry): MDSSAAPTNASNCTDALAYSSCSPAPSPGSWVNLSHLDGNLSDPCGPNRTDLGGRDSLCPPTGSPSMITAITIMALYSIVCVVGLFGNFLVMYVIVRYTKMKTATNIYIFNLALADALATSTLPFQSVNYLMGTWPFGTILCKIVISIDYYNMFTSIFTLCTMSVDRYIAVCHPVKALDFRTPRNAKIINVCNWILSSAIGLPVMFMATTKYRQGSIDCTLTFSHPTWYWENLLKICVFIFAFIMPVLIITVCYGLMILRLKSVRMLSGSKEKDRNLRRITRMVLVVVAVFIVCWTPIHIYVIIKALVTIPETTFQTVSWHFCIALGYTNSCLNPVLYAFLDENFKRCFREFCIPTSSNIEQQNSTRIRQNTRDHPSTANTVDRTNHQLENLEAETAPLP
Outline: (§1)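 Competitive displacement binding uses membranes from CHO cells expressing recombinant human opioid receptors. Radioligands are [3H]DAMGO for mu and [3H]DPDPE for delta. Ki is reported in nM as the mean of two experiments, each run in triplicate.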

[2] = molecular target: T1, Delta-type opioid receptor (Homo sapiens, UniProt P41143); experiment: Displacement of [3H]DPDPE from human recombinant delta opioid receptor expressed in CHO cells by liquid scintillation counting; type: cell-based; outline: as §1
T1 sequence (P41143 whole entry): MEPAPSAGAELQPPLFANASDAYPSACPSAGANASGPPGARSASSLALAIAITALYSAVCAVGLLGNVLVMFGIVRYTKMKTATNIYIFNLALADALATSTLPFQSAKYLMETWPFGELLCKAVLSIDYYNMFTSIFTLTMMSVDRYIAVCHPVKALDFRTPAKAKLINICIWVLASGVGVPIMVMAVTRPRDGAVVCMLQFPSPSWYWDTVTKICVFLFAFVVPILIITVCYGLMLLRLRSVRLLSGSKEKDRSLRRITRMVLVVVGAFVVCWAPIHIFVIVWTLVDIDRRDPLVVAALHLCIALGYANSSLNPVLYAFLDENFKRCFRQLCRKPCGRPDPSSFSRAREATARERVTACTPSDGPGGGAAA

[3] = molecular target: T2, Kappa-type opioid receptor (Homo sapiens, UniProt P41145); experiment: Displacement of [3H]U69593 from human recombinant kappa opioid receptor expressed in CHO cells by liquid scintillation counting; type: cell-based
T2 sequence (P41145 whole entry): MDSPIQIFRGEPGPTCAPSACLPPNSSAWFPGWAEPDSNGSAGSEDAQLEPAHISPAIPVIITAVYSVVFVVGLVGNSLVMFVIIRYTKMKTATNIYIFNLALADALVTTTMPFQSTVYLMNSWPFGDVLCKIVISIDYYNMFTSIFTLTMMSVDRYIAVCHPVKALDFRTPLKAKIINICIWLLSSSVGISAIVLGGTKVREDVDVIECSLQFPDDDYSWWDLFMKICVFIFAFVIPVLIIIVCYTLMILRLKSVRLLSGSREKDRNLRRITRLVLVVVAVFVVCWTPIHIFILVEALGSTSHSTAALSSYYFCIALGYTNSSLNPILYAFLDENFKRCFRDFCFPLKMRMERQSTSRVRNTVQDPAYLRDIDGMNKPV

[4] = molecular target: T2, Kappa-type opioid receptor; experiment: Agonist activity at human kappa opioid receptor expressed in CHO cells assessed as [35S]GTPgammaS binding; type: functional, cell-based
Outline: (§2)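 Membranes from CHO cells transfected with individual recombinant human opioid receptors (mu, delta or kappa). Ligand-stimulated [35S]GTPγS binding is measured at each receptor type, for agonist stimulation and for antagonism. At kappa, agonist efficacy is expressed as % stimulation relative to U69593, alongside EC50.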

[5] = molecular target: T2, Kappa-type opioid receptor; experiment: Agonist activity at human kappa opioid receptor expressed in CHO cells assessed as [35S]GTPgammaS binding relative to U69593; type: functional, cell-based; outline: as §2
[6] = test system: Mus musculus; experiment: Antinociceptive activity in Swiss mouse assessed as tail withdrawal response at 100 mg/kg, ip after 30 mins by warm-water tail-withdrawal assay; type: functional; conditions: route intraperitoneal
[7] = Displacement of [3H]DPDPE from human recombinant delta opioid receptor expressed in CHO cells by liquid scintillation counting
[8] = molecular target: T1, Delta-type opioid receptor; experiment: Agonist activity at human delta opioid receptor expressed in CHO cells assessed as [35S]GTPgammaS binding; type: functional, cell-based; outline: as §2
[9] = molecular target: T1, Delta-type opioid receptor; experiment: Agonist activity at human delta opioid receptor expressed in CHO cells assessed as [35S]GTPgammaS binding relative to DPDPE; type: functional, cell-based; outline: as §2
[10] = test system: Mus musculus; experiment: Antinociceptive activity in Swiss mouse assessed as tail withdrawal response at 3.2 mg/kg, ip by warm-water tail-withdrawal assay; type: functional, organism-based; design: dose 3.2 mg/kg
Outline: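 Mouse warm-water (50 °C) tail-withdrawal assay. Compound was given across a dose range, and antinociception was expressed as a percentage of the maximum possible effect.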

[11] = test system: Mus musculus; experiment: Antinociceptive activity in Swiss mouse assessed as inhibition of acetic acid-induced writhing at 0.32 mg/kg, ip by writhing assay; type: functional, organism-based; design: dose 0.32 mg/kg
[12] = test system: Mus musculus; experiment: Antinociceptive activity in Swiss mouse assessed as inhibition of acetic acid-induced writhing at 0.32 mg/kg, ip by writhing assay in presence of mu opioid receptor antagonist M-CAM; type: functional, organism-based; design: dose 0.32 mg/kg
[13] = test system: Mus musculus; experiment: Antinociceptive activity in Swiss mouse assessed as inhibition of acetic acid-induced writhing at 0.32 mg/kg, ip by writhing assay in presence of delta opioid receptor antagonist naltrindole; type: functional, organism-based; design: dose 0.32 mg/kg
[14] = test system: Mus musculus; experiment: Antinociceptive activity in Swiss mouse assessed as inhibition of acetic acid-induced writhing at 0.32 mg/kg, ip by writhing assay in presence of kappa opioid receptor antagonist norBNI; type: functional, organism-based; design: dose 0.32 mg/kg
[15] = test system: Mus musculus; experiment: Antinociceptive activity in Swiss mouse assessed as tail withdrawal response at 100 mg/kg, ip after […] by warm-water tail-withdrawal assay; type: functional; conditions: route intraperitoneal
[16] = test system: Mus musculus; experiment: Antinociceptive activity in Swiss mouse assessed as tail withdrawal response at 100 mg/kg, ip after 3 days by warm-water tail-withdrawal assay; type: functional; conditions: route intraperitoneal
[17] = test system: Mus musculus; experiment: Antinociceptive activity against acetic acid-induced writhing in Swiss mouse assessed as reversal of mu opioid receptor agonist morphine response at 3.2 mg/kg, ip by writhing assay; type: functional, organism-based; design: dose 3.2 mg/kg
Outline: (§3)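 Mouse abdominal stretch assay. […] Stretches were counted, with saline as vehicle. Statistics used one-way ANOVA with Dunnett's post hoc test versus agonist alone and versus test ligand alone.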

[18] = test system: Mus musculus; type: functional, organism-based; design: dose 3.2 mg/kg; conditions: Swiss, 3.2 mg/kg
[19] = test system: Mus musculus; experiment: Antinociceptive activity against acetic acid-induced writhing in Swiss mouse assessed as reversal of […] response at 3.2 mg/kg, ip by writhing assay; type: functional, organism-based; design: dose 3.2 mg/kg; outline: as §3
[20] = test system: Mus musculus; experiment: Antinociceptive activity against acetic acid-induced writhing in Swiss mouse assessed as reversal of mu opioid receptor agonist morphine response at 1 mg/kg, ip by writhing assay; type: functional, organism-based; design: dose 1 mg/kg
[21] = test system: Mus musculus; type: functional, organism-based; design: dose 1 mg/kg; conditions: Swiss, 1 mg/kg
[22] = test system: Mus musculus; experiment: Antinociceptive activity against acetic acid-induced writhing in Swiss mouse assessed as reversal of […] response at 1 mg/kg, ip by writhing assay; type: functional, organism-based; design: dose 1 mg/kg

Structure (SMILES)	pKi [1]	pKi [2]	pKi [3]	pEC50 [4]	Activity [5]	further results
COc1ccc2c3c1O[C@H]1C(=O)CC[C@@]4(NC(=O)C#Cc5ccc(Cl)cc5)[C@@H](C2)N(CC2CC2)CC[C@]314	8.13	7.19	7.86	7.70	25%	Activity [6]: 0%
COc1ccc2c3c1O[C@H]1C(=O)CC[C@@]4(NC/C=C/c5ccc(Cl)cc5)[C@@H](C2)N(CC2CC2)CC[C@]314	9.15	–	7.27	–	–	pKi [7]: 7.35
COc1ccc2c3c1O[C@H]1C(=O)CC[C@@]4(NC(=O)C#Cc5ccccc5)[C@@H](C2)N(CC2CC2)CC[C@]314	8.84	7.55	8.10	8.50	77%	pEC50 [8]: 7.12; Activity [9]: 47%; Activity [10]: Active; Activity [11]: Active; Activity [12]: inactive; Activity [13]: Active; Activity [14]: Active
O=C(C#Cc1ccccc1)N[C@@]12CCC(=O)[C@@H]3Oc4c(O)ccc5c4[C@@]31CCN(CC1CC1)[C@@H]2C5	8.88	8.80	8.95	9.52	21%	Activity [15]: 0%
COc1ccc2c3c1O[C@H]1C(=O)CC[C@@]4(NCC#Cc5ccc(Cl)cc5)[C@@H](C2)N(CC2CC2)CC[C@]314	8.01	6.87	7.13	–	–	–
O=C(C#Cc1ccc(Cl)cc1)N[C@@]12CCC(=O)[C@@H]3Oc4c(O)ccc5c4[C@@]31CCN(CC1CC1)[C@@H]2C5	8.43	8.27	8.56	–	–	Activity [16]: 20%; Activity [6]: 0%; Activity [17]: Active; Activity [18]: Active; Activity [19]: Active; Activity [20]: Active; Activity [21]: Active; Activity [22]: Active
O=C1CC[C@@]2(NCC#Cc3ccc(Cl)cc3)[C@H]3Cc4ccc(O)c5c4[C@@]2(CCN3CC2CC2)[C@H]1O5	9.01	8.49	8.54	–	–	–
